Bioassay records: PubChem BioAssay, several laboratories
NTR1 ag – agonists of human NTR1, primary screen, imaging, U2OS cells, beta-arrestin-GFP, high content; AID 493036, 2011; hit rate 0.17% among 330,000; Neurotensin receptor type 1 (Homo sapiens), P30989; NTR1-U2OS beta-arrestin-GFP spot imaging, agonist mode; activation, % at 20 µM;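 active = activation at or above 40% of the spot to cytoplasm intensity ratio, with at least 20 cells analyzed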;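 also: 0% = DMSO without peptide and 100% = 100 nM NTR1 peptide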
PG9 binder – binders of HIV-1 gp120 antibody PG9, primary screen, biochemical, TR-FRET. HIV-1 gp120 / PG9 antibody interaction. TR-FRET gp120-PG9 antibody binding. inhibition, % at 6.7 µM. hit rate 0.43% among 360,000; in the data active = inhibition above about 8.5%
MC4R antag cAMP – MC4R antagonists of cAMP signaling, primary screen, cell-based, TR-FRET, antagonist arm of biased-ligand search. AID 540295, 2011. hit rate 0.48% among 360,000. MC4R-expressing cells, MTII-stimulated cAMP, LANCE TR-FRET. inhibition, % at 6.5 µM. Melanocortin receptor 4 (Homo sapiens), P32245;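 active = inhibition above its plate's cutoff, the mean of tested wells on that plate plus 3 SD, cut at about 29% in these data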;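 also: 0% = Melanotan II alone and 100% = Melanotan II plus saturating MCL0020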
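System: U2OS-MC4R stable cell line; Technique: Eu-cAMP/anti-cAMP TR-FRET, emission 671 nm; Repeats: single well per compound; Also added: Melanotan II; Dosing: one concentration, 6.5 µM nominal; Schedule: 30-min compound, 1-h challenge, 1-h detection, room temperature.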
Rev-erbA mod – modulators of Rev-erb alpha DNA binding, primary screen, biochemical, FITC-DNA, fluorescence polarization, uHTS; AID 1259318, 2017; Rev-erbα–FITC-DNA binding, 90 min; activity, % at 10 µM; hit rate 0.79% among 370,000; Nuclear receptor subfamily 1 group D member 1 (Homo sapiens), P20393;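 active = activity above about 14%, limit read from the data; passing the limit was not always enough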;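 also: 0% = DMSO wells with 35 nM protein and 100% = DMSO wells with 750 nM protein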
MC4R ag barr – MC4R agonists recruiting beta-arrestin, primary screen, cell-based, luminescence, agonist arm of biased-ligand search | U2OS MC4R beta-arrestin complementation; percent of melanotan II response, DMSO zero | hit rate 0.98% among 360,000 | activation, % at 8.9 µM | Melanocortin receptor 4 (Homo sapiens), P32245;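 active = activation above a per-plate cutoff, the mean activation of sample wells on that plate plus 3 SD, cut at about 8% in these data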
MC4R barr conf – MC4R beta-arrestin agonists, retest, confirmation, cell-based, luminescence, U2OS. activation, % at 8.9 µM. shares compounds with MC4R ag barr. AID 602192, 2012. hit rate 31% among 2,400. U2OS MC4R beta-arrestin recruitment; scaled DMSO 0%, Melanotan II 100%;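 active = mean activation across replicates above the hit cutoff set in the earlier primary screen, cut at about 8% in these data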
MOR-DOR barr ag – agonists of MOR-DOR heterodimerization, counter-screen for MC4R biased agonist project, cell-based, luminescence | shares compounds with MC4R ag barr | U2OS PathHunter beta-arrestin, beta-gal luminescence; percent of deltorphin B response, DMSO zero | activation, % at 9.2 µM | hit rate 5.8% among 2,400 | AID 602194, 2012;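 active = mean activation across replicates exceeds the hit threshold derived in the earlier primary screen, cut at about 18% in these data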;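 also: 100% = deltorphin B at 0.9 µM final and 0% = DMSO alone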
Target sequence (P35372 whole entry, looked up): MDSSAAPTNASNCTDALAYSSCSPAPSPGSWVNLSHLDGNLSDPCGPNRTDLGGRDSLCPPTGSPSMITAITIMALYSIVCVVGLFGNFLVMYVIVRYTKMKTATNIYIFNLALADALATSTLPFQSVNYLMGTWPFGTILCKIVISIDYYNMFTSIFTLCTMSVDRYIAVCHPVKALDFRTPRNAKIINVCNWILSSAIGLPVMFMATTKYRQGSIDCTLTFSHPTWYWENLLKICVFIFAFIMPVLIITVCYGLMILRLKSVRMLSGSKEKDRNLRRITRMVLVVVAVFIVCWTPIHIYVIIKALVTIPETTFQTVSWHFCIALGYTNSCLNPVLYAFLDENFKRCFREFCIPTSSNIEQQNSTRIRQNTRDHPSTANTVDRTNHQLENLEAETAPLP
Target sequence (P41143 whole entry, looked up): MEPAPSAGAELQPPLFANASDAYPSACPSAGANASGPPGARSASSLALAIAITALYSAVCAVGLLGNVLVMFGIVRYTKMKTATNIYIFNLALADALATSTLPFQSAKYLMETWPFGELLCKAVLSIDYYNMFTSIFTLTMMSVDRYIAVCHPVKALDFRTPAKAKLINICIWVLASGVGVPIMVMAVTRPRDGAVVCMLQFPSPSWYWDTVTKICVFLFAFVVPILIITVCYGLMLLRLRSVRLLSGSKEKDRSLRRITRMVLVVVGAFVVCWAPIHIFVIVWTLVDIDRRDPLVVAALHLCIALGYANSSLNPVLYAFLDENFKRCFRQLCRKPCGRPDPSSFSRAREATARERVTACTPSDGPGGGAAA
* = called active by the depositor; . = no result given. The list is not random: actives were taken first. Their share in the collection is about 2.5%.

SMILES | NTR1 ag | PG9 binder | MC4R antag cAMP | Rev-erbA mod | MC4R ag barr | MC4R barr conf | MOR-DOR barr ag
CCCCCCCCCCCCCCCCn1cc[n+](C)c1 | 12 | -2 | 16 | 4 | 15* | 30* | 8
Cc1cccc(OCc2nnc(NC(=O)Cc3cccs3)s2)c1 | 7 | 2 | -5 | 1 | 34* | 9.9* | 9
C/C(=N\NC(=O)COc1ccccc1)c1cccs1 | 0 | 1 | 4 | -4 | 1 | . | .
Cc1cccc(NC(=O)CSc2nc(COc3ccccc3)nc3ccccc23)c1C | 16 | -1 | 7 | 7 | 20* | 3 | 4
COc1cccc(COC(=O)c2ccc3c(c2)NC(=O)C(C)S3)c1OC (stereo not drawn) | 11 | 0 | 2 | 6 | 19* | 3 | 9
Cc1cc(C(=O)Nc2sc3c(c2C#N)CCC(C(C)(C)C)C3)no1 (stereo not drawn) | 1 | 2 | -5 | 0 | 9.9* | -2 | 3
Cc1ccc(NC(=O)c2ccc(-c3nn(C)c(=O)c4ccccc34)cc2)cc1 | 5 | 2 | 10 | 13 | 22* | -1 | 2
COC(=O)[C@]12C[C@H](CC(=O)N3CCN(C(=O)C4CC4)CC3)C(=O)N(Cc3cccc4ccccc34)C1=C[C@H](C(C)C)O[C@@H]2C1CC1 | . | . | . | 1 | . | . | .
O=C(NC(=S)Nc1cc(S(=O)(=O)N2CCOCC2)ccc1O)c1ccco1 | 0 | -1 | -1 | -1 | 0 | . | .
O=C(Nc1ccc(F)cc1)C1C(c2ccccc2)C1(Cl)Cl (stereo not drawn) | 7 | -2 | -2 | -6 | 15* | 0 | 11
Cc1cc(NC(=O)CCSc2nc(-c3ccco3)cc(C(F)(F)F)n2)no1 | 0 | 0 | 8 | -7 | 9.9* | 3 | 6
COc1ccc(/C=C/S(=O)(=O)NCC(C)C)c(CNC(=O)OC(C)(C)C)c1 | . | . | . | 0 | . | . | .
CC(=O)OCCCN1CCC2(CCCCC2)C1=O | . | . | . | -4 | . | . | .
CC(C)CN(CC(C)C)CC(O)COc1ccc([N+](=O)[O-])cc1 (stereo not drawn) | 3 | -3 | 10 | -1 | 10* | -1 | 7
O[N+]1=CC=CCC1=S.On1ccccc1=S.[Zn] | . | . | . | -2 | . | . | .
Cc1ccccc1OCC(=O)N/N=C/C=C/c1ccccc1 | 2 | -4 | -5 | -2 | 10* | 3 | 8
O=C(COC(=O)c1ccccc1O)Nc1cccc2ccccc12 | 1 | 1 | -2 | -2 | 12* | 1 | 2
CCCCNC(=O)NC1CCN(CC(=O)Nc2ccc3c(c2)OCCO3)CC1 | . | . | . | -7 | . | . | .
O=C(c1cc(-c2ccc(O)cc2)on1)N1CCN(c2ccc(F)cc2)CC1 | 5 | -2 | 11 | 1 | 11* | -1 | 6
Cc1nn(Cc2ccc(F)cc2)c2sc(C(=O)Nc3nccs3)cc12 | 4 | 16* | 3 | 12 | 13* | 2 | 5
CC(=O)Nc1cc(-c2ccccc2N(C)C)cn2c(-c3cccc(C(F)(F)F)c3)cnc12 | . | -1 | -1 | 7 | 15* | 11* | 3
COc1ccc(-c2sc3ccccc3c2-c2ccc(OCCN(C)C)cc2)cc1 | 13 | -1 | 28 | 1 | 21* | 45* | 15
O=C(NC(=S)Nc1ccccc1)c1cncc(C#Cc2ccccc2)c1 | 2 | 2 | -1 | 3 | 14* | 0 | 2
COC(=O)c1cc(S(=O)(=O)NCC2CCN(C(=O)C(=O)c3cccs3)CC2)cs1 | . | -2 | . | -5 | . | . | .
NCCCC(C(=O)O)N(C(=O)OCc1ccccc1)C(=O)OCc1ccccc1 (stereo not drawn) | . | 0 | . | 3 | . | . | .
SMILES | NTR1 ag | PG9 binder | MC4R antag cAMP | Rev-erbA mod | MC4R ag barr | MC4R barr conf | MOR-DOR barr ag
O=C(Cc1csc(-c2ccccc2)n1)Nc1ccc(C(F)(F)F)cc1 | 12 | 0 | 4 | 6 | 14* | 4 | 11
O=C(/C=C/c1ccc(Cl)c([N+](=O)[O-])c1)Nc1ccc(N2CCCC2)c(Cl)c1 | 1 | -1 | 21 | -1 | 11* | 7 | 4
CCCCCCOc1ccc(/C(C)=N/NC2=NCCN2)cc1 | 17 | -1 | 2 | 2 | 11* | 29* | 12
CC1=CC(C)(C)n2c(O)c(N=NC(N)=S)c3cc(C)cc1c32 | 5 | -1 | -2 | -24 | 16* | 14* | 5
CCOC(=O)Nc1nc(-c2ccccc2)c(C(=O)c2ccccc2)s1 | 7 | 2 | -16 | 2 | -2 | . | .
Fc1ccc(-n2c(-c3ccc4ccccc4n3)n[nH]c2=S)cc1 | 5 | 1 | -2 | 0 | -3 | . | .
Cc1ccc(S(=O)(=O)N/N=C/c2ccc(C(=O)O)cc2)cc1 | 1 | -1 | -3 | 8 | 0 | . | .
COc1ccc(CN2C(=O)[C@]3(NCCc4c3[nH]c3ccc(OC)cc43)c3cc(Br)ccc32)cc1 | . | . | . | 2 | . | . | .
COCCNC(=S)N(C)[C@H]1C[C@H]2c3[nH]c4c(-c5ccccc5)cccc4c3CCN2C[C@H]1[C@H](C)O | . | -3 | . | -4 | . | . | .
NC(Cc1ccc(Cl)cc1)c1csc(NC(=O)Nc2ccccc2)n1 (stereo not drawn) | . | 2 | 1 | 2 | 20* | 22* | 13
CCC(=O)N1CCc2cc(Br)c(S(=O)(=O)NC3CCN(Cc4ccccc4)CC3)cc21 | . | . | . | 0 | . | . | .
CCOC(=O)N1CCC(N2C(=O)c3ccc(C(=O)Nc4cccc(OC)c4)cc3C2=O)CC1 | 9 | -1 | 1 | 18 | 12* | 2 | 4
COC(=O)C1=C(C)N(C)C(=NCc2ccc(OC)cc2)NC1c1cccc(F)c1 (stereo not drawn) | . | -1 | . | 1 | . | . | .
O=C(CSc1nc(CCC2CCCC2)nc2ccccc12)NCc1ccc2c(c1)OCO2 | 12 | 1 | 25 | 7 | 20* | 3 | 6
